Assay results: ChEMBL document CHEMBL1145969, “New semisynthetic quassinoids with in vivo antimalarial activity” (J Med Chem, 2003)

Key:
[1] = test system: FM3A; experiment: Cytotoxicity of compound was tested against mouse mammary tumor FM3A cells; type: functional, cell-based
[2] = Selectivity index defined as mean of EC50 value for FM3A cells/mean of EC50 value for Plasmodium falciparum was determined; type: functional
In short: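 Index is the mean EC50 in FM3A mouse mammary tumor cells (the host-cell model) divided by the mean EC50 against chloroquine-sensitive P. falciparum FCR-3.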

[3] = test system: Plasmodium falciparum; experiment: In vitro antimalarial activity against Plasmodium falciparum; type: functional, organism-based
In short: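 Chloroquine-sensitive P. falciparum, FCR-3 strain, grown in vitro; potency is reported as EC50.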

[4] = test system: Mus musculus; experiment: Antimalarial potency was evaluated by the increase of life span of mice (Mus musculus) at 3 mg/kg; type: functional
In short: (§1)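 Mice infected with P. berghei were treated daily in a 4-day suppressive test, with the dose as given in each line. Increase of life span = (T/C − 1) × 100%, where T and C are the mean survival days of the treated and control groups.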

[5] = test system: Mus musculus; experiment: In Vivo antimalarial activity of compound was tested in Plasmodium berghei infected mice (Mus musculus); type: functional
In short: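 Four-day suppressive test in P. berghei-infected mice, dosed daily at up to 3.0 mg/kg per day. Parasitemia is the number of infected erythrocytes over total erythrocytes. Survival is scored as increase of life span: ILS = (T/C − 1) × 100%, using mean survival days of the treated (T) and control (C) groups.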

[6] = test system: Mus musculus; experiment: Antimalarial potency was evaluated by the increase of life span of mice (Mus musculus) at 1 mg/kg; type: functional; in short: as §1

SMILES | EC50 [1] [µM] | Selectivity index [2] | EC50 [3] [µM] | ILS at 3 mg/kg [4] [%] | ED50 [5] [mg/kg] | ED90 [5] [mg/kg] | ILS at 1 mg/kg [6] [%]
COC(=O)[C@@]12OC[C@]34[C@H]([C@@H](O)[C@@H]1O)[C@@]1(C)CC(=O)C(O)=C(C)[C@@H]1C[C@H]3OC(=O)[C@H](OC(C)=O)[C@@H]24 [BRUCEINE B] | 8 | 333 | – | – | – | – | –
COC(=O)O[C@H]1C(=O)O[C@@H]2C[C@H]3C(C)=C(O)C(=O)C[C@]3(C)[C@H]3[C@@H](O)[C@H](O)[C@@]4(C(=O)OC)OC[C@]32[C@@H]14 | 8.7 | 164 | 0.053 | – | – | – | –
COC(=O)[C@@]12OC[C@]34[C@H]([C@@H](O)[C@@H]1O)[C@@]1(C)CC(=O)C(OC(=O)OC(C)C)=C(C)[C@@H]1C[C@H]3OC(=O)[C@H](OC(=O)OC(C)C)[C@@H]24 | 11 | 138 | 0.08 | 86 | 1.4 | > 3 | –
CCCCOC(=O)OC1=C(C)[C@@H]2C[C@H]3OC(=O)[C@H](OC(=O)OCCCC)[C@H]4[C@]5(C(=O)OC)OC[C@]34[C@H]([C@@H](O)[C@@H]5O)[C@@]2(C)CC1=O | 0.7 | 50 | 0.014 | – | – | – | –
COC(=O)OC1=C(C)[C@@H]2C[C@H]3OC(=O)[C@H](OC(=O)OC)[C@H]4[C@]5(C(=O)OC)OC[C@]34[C@H]([C@@H](O)[C@@H]5O)[C@@]2(C)CC1=O | > 63 | >700 | 0.09 | 196 | 1.3 | 3 | –
COC(=O)[C@@]12OC[C@]34[C@H]([C@@H](O)[C@@H]1O)[C@@]1(C)CC(=O)C(OC(C)=O)=C(C)[C@@H]1C[C@H]3OC(=O)[C@H](O)[C@@H]24 | > 32 | >36 | 0.88 | – | – | – | –
COC(=O)[C@@]12OC[C@]34[C@H]([C@@H](O)[C@@H]1O)[C@@]1(C)CC(=O)C(O)=C(C)[C@@H]1C[C@H]3OC(=O)[C@H](O)[C@@H]24 [BRUCEOLIDE] | – | – | – | – | 1.1 | – | –
CCN(CC)CCCC(C)Nc1ccnc2cc(Cl)ccc12 (stereo not drawn) [CHLOROQUINE] | 32 | 1780 | – | 15 | 2 | 3.3 | –
COC(=O)[C@@]12OC[C@]34[C@H]([C@@H](O)[C@@H]1O)[C@@]1(C)CC(=O)C(OC(C)=O)=C(C)[C@@H]1C[C@H]3OC(=O)[C@H](OC(C)=O)[C@@H]24 | 16 | 410 | – | – | 0.46 | 0.98 | 49
CCCOC(=O)OC1=C(C)[C@@H]2C[C@H]3OC(=O)[C@H](OC(=O)OCCC)[C@H]4[C@]5(C(=O)OC)OC[C@]34[C@H]([C@@H](O)[C@@H]5O)[C@@]2(C)CC1=O | 6.6 | 66 | 0.1 | – | – | – | –
CCOC(=O)OC1=C(C)[C@@H]2C[C@H]3OC(=O)[C@H](OC(=O)OCC)[C@H]4[C@]5(C(=O)OC)OC[C@]34[C@H]([C@@H](O)[C@@H]5O)[C@@]2(C)CC1=O | 36 | 563 | 0.064 | 182 | 0.49 | 1.9 | –
